Results as given in ChEMBL document CHEMBL1137753, “Insecticidal heterolignans--tubuline polymerization inhibitors with activity against chewing pests” (Bioorg Med Chem, 2009).
Activity calls are given as the source filed them. Unless noted, the rule behind the calls is not given here.

What was measured:
Spodoptera frugiperda [1] = assay: Insecticidal activity against Spodoptera frugiperda larvae in disk of maize leaf at 100 g/ha treated as spray; format: functional, organism-based
Summary of the method: (§1)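 The same acetone/DMF/emulsifier formulation, diluted in emulsifier-containing water, was sprayed onto maize leaf disks. Dried disks were infested with fall armyworm larvae and mortality was assessed after a set time. "+" denotes ≥80% larvae killed; n.a. denotes no larvae killed.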

Phaedon cochleariae [2] = assay: Insecticidal activity against Phaedon cochleariae larvae in disk of Chinese cabbage leaf at 500 g/ha treated as spray; format: functional, organism-based
Summary of the method: (§2)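 This was sprayed on Chinese cabbage leaf disks. Once dry, disks were infested with mustard beetle larvae and mortality was scored after a set time. "+" denotes ≥80% larvae killed; n.a. denotes none killed.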

Phaedon cochleariae [3] = assay: Insecticidal activity against Phaedon cochleariae larvae in disk of Chinese cabbage leaf treated as spray; format: functional, organism-based
Phaedon cochleariae [4] = assay: Insecticidal activity against Phaedon cochleariae larvae in disk of Chinese cabbage leaf at 100 g/ha treated as spray; format: functional, organism-based; summary of the method: as §2
Sf9 [5] = assay: Cytotoxicity against Spodoptera frugiperda Sf9 cells assessed as chromatin condensation at 0.14 ppm after 48 hrs by fluorescence microscopy; format: functional, cell-based
Summary of the method: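 Sf9 cells seeded in 8-well slide chambers the day before, then exposed to compound for 48 h. After two PBS washes, cells were fixed in ice-cold methanol for 10 min on ice, given two short acetone washes, rehydrated in PBS and stained with Dapi (2 µM) for 30 min. Chromatin condensation/fragmentation scored by fluorescence microscopy with a x40 objective.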

CHO [6] = assay: Cytotoxicity against CHO cells assessed as chromatin condensation after 24 hrs by fluorescence microscopy; format: cell-based, Cricetulus griseus; conditions: chinese hamster
Spodoptera frugiperda [7] = assay: Insecticidal activity against Spodoptera frugiperda larvae in disk of maize leaf at 4 g/ha treated as spray; format: functional, organism-based; summary of the method: as §1
CHO [8] = assay: Cytotoxicity against CHO cells assessed as chromatin condensation after 48 hrs by fluorescence microscopy; format: cell-based, Cricetulus griseus; conditions: chinese hamster
Summary of the method: (§3)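 Sf9 or CHO cells were seeded in chamber slides the day before treatment and exposed to compound for 48 h. They were then PBS-washed, fixed in ice-cold methanol for 10 min on ice, and rinsed with acetone. After rehydration in PBS, cells were stained with 2 µM DAPI for 30 min. Nuclei were examined by fluorescence microscopy (×40) for chromatin condensation or fragmentation.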

Spodoptera frugiperda [9] = assay: Insecticidal activity against Spodoptera frugiperda larvae in disk of maize leaf at 500 g/ha treated as spray; format: functional, organism-based; summary of the method: as §1
Sf9 [10] = assay: Cytotoxicity against Spodoptera frugiperda Sf9 cells assessed as chromatin condensation at 3 ppm after 48 hrs by fluorescence microscopy; format: functional, cell-based; summary of the method: as §3
Spodoptera frugiperda [11] = assay: Insecticidal activity against Spodoptera frugiperda larvae in disk of maize leaf treated as spray; format: functional, organism-based
Phaedon cochleariae [12] = assay: Insecticidal activity against Phaedon cochleariae larvae in disk of Chinese cabbage leaf at 20 g/ha treated as spray; format: functional, organism-based; summary of the method: as §2

**Q.** With O=C1NCC2=C1C(c1cccc(Cl)c1)c1cc3c(cc1N2)OCO3 (stereo not drawn) as the molecule, how does the Activity (Spodoptera frugiperda [1]) read?
**A.** The Activity was “Active”.

**Q.** What about the Activity (Phaedon cochleariae [2]) of the same molecule?
**A.** Its Activity is “Active”.

**Q.** Which results are given for Cc1cccc(C2C3=C(COC3=O)Nc3cc4c(cc32)OCO4)c1 (stereo not drawn)?
**A.** Activity (Spodoptera frugiperda [1]): Active; Activity (Phaedon cochleariae [3]): inactive

**Q.** For O=C1OCC2=C1C(c1cccc(Br)c1)c1cc3c(cc1N2)OCO3 (stereo not drawn), which Activity (Phaedon cochleariae [4]) is on record?
**A.** The Activity was “Active”.

**Q.** For COc1cccc(C2C3=C(O)OCC3=Nc3cc4c(cc32)OCO4)c1 (stereo not drawn), which Activity (Spodoptera frugiperda [1]) is on record?
**A.** The Activity was “Active”.

**Q.** And the Activity (Phaedon cochleariae [3])?
**A.** Its Activity is “inactive”.

**Q.** What does the source list for O=C1OCC2=C1C(c1cncc(Br)c1)c1cc3c(cc1N2)OCO3 (stereo not drawn)?
**A.** Activity (Spodoptera frugiperda [1]): Active; Activity (Phaedon cochleariae [3]): inactive

**Q.** For COc1cc(OC)cc([C@H]2C3=C(COC3=O)Nc3cc(OC)ccc32)c1, which Activity (Sf9 [5]) is on record?
**A.** The Activity was “Active”.

**Q.** For CCOc1ccc2c(c1)NC1=C(C(=O)OC1)C2c1cc(OC)cc(OC)c1 (stereo not drawn), which Activity (Sf9 [5]) is on record?
**A.** Its Activity is “Active”.

**Q.** And the Activity (CHO [6])?
**A.** Its Activity is “Toxic”.

**Q.** And the Activity (Spodoptera frugiperda [7])?
**A.** Its Activity is “Active”.

**Q.** And the Activity (Phaedon cochleariae [2])?
**A.** The Activity was “Active”.

**Q.** And the Activity (CHO [8])?
**A.** Its Activity is “Toxic”.

**Q.** COc1cc(C2C3=C(COC3=O)Nc3cc4c(cc32)OCO4)cc2c1OCO2 (stereo not drawn) was tested. Which Activity (Spodoptera frugiperda [9]) did it give?
**A.** The Activity was “Active”.

**Q.** Which Activity (Phaedon cochleariae [4]) does the source give for O=C1OCC2=C1C(c1cccc(F)c1)c1cc3c(cc1N2)OCO3 (stereo not drawn) here?
**A.** The Activity was “Active”.

**Q.** O=C1OCC2=C1C(c1cccc(OC(F)(F)F)c1)c1cc3c(cc1N2)OCO3 (stereo not drawn) was tested. Which Activity (Phaedon cochleariae [4]) did it give?
**A.** Its Activity is “Active”.

**Q.** What does the source list for O=C1OCC2=C1C(c1cc(Br)c3c(c1)OCO3)c1cc3c(cc1N2)OCO3 (stereo not drawn)?
**A.** Activity (Phaedon cochleariae [4]): Active; Activity (Spodoptera frugiperda [9]): Active

**Q.** CCOc1cccc(C2C3=C(COC3=O)Nc3cc4c(cc32)OCO4)c1 (stereo not drawn) was tested. Which Activity (Phaedon cochleariae [4]) did it give?
**A.** Its Activity is “Active”.

**Q.** What about the Activity (Spodoptera frugiperda [1]) of the same molecule?
**A.** The Activity was “Active”.

**Q.** With O=C1OCC2=C1C(c1cncc(-c3ccc(F)cc3)c1)c1cc3c(cc1N2)OCO3 (stereo not drawn) as the molecule, how does the Activity (Phaedon cochleariae [4]) read?
**A.** The Activity was “Active”.

**Q.** And the Activity (Spodoptera frugiperda [9])?
**A.** Its Activity is “Active”.

**Q.** How did the Activity (Spodoptera frugiperda [1]) turn out when COc1cc(OC)cc(C2C3=C(CCC3=O)Nc3cc4c(cc32)OCO4)c1 (stereo not drawn) was run?
**A.** Its Activity is “Active”.

**Q.** What about the Activity (Phaedon cochleariae [2]) of the same molecule?
**A.** The Activity was “Active”.

**Q.** How did the Activity (Sf9 [10]) turn out when COc1ccc(C2C3=C(COC3=O)Nc3cc4c(cc32)OCO4)cc1OC (stereo not drawn) was run?
**A.** The Activity was “Active”.

**Q.** And the Activity (CHO [6])?
**A.** Its Activity is “Toxic”.

**Q.** What about the Activity (Spodoptera frugiperda [11]) of the same molecule?
**A.** Its Activity is “inactive”.

**Q.** What about the Activity (Phaedon cochleariae [3]) of the same molecule?
**A.** The Activity was “inactive”.

**Q.** What about the Activity (CHO [8]) of the same molecule?
**A.** Its Activity is “Toxic”.

**Q.** How did the Activity (Spodoptera frugiperda [1]) turn out when COc1cc(OC)cc(C2C3=C(COC3=O)Nc3cc(SC)ccc32)c1 (stereo not drawn) was run?
**A.** The Activity was “Active”.

**Q.** What about the Activity (Phaedon cochleariae [2]) of the same molecule?
**A.** Its Activity is “Active”.

**Q.** Which Activity (Phaedon cochleariae [4]) does the source give for O=C1OCC2=C1C(c1cccc(OC(F)(F)C(F)F)c1)c1cc3c(cc1N2)OCO3 (stereo not drawn) here?
**A.** The Activity was “Active”.

**Q.** And the Activity (Spodoptera frugiperda [1])?
**A.** The Activity was “Active”.

**Q.** For COc1cc(OC)cc(C2C3=C(COC3=O)N(C)c3cc(OC)ccc32)c1 (stereo not drawn), which Activity (Spodoptera frugiperda [1]) is on record?
**A.** Its Activity is “Active”.

**Q.** And the Activity (Phaedon cochleariae [3])?
**A.** Its Activity is “inactive”.

**Q.** CC(C)Oc1cccc(C2C3=C(COC3=O)Nc3cc4c(cc32)OCO4)c1 (stereo not drawn) was tested. Which Activity (Spodoptera frugiperda [9]) did it give?
**A.** The Activity was “Active”.

**Q.** What about the Activity (Phaedon cochleariae [3]) of the same molecule?
**A.** Its Activity is “inactive”.

**Q.** How did the Activity (Phaedon cochleariae [4]) turn out when O=C1OCC2=C1C(c1cc(F)cc(F)c1)c1cc3c(cc1N2)OCO3 (stereo not drawn) was run?
**A.** Its Activity is “Active”.

**Q.** How did the Activity (Spodoptera frugiperda [9]) turn out when COc1cc(OC)cc(C2C3=C(COC3=O)Nc3c(OC)cc(C)cc32)c1 (stereo not drawn) was run?
**A.** The Activity was “Active”.

**Q.** What about the Activity (Phaedon cochleariae [12]) of the same molecule?
**A.** Its Activity is “Active”.

**Q.** Which results are given for COc1cc(OC)cc(C2C3=C(COC3=O)Nc3cc(OC)ccc32)c1 (stereo not drawn)?
**A.** Activity (Spodoptera frugiperda [7]): Active; Activity (Phaedon cochleariae [12]): Active

**Q.** Which Activity (Spodoptera frugiperda [1]) does the source give for COc1cc(C2C3=C(COC3=O)Nc3cc4c(cc32)OCO4)ccc1F (stereo not drawn) here?
**A.** The Activity was “Active”.

**Q.** What about the Activity (Phaedon cochleariae [2]) of the same molecule?
**A.** Its Activity is “Active”.

**Q.** COc1cc(C2C3=C(COC3=O)Cc3cc4c(cc32)OCO4)cc(OC)c1OC (stereo not drawn) was tested. Which Activity (Phaedon cochleariae [4]) did it give?
**A.** Its Activity is “Active”.

**Q.** What about the Activity (Spodoptera frugiperda [11]) of the same molecule?
**A.** Its Activity is “inactive”.

**Q.** For COc1ccc2c(c1)OC1=C(C(=O)OC1)C2c1cc(Cl)cc(Cl)c1 (stereo not drawn), which Activity (Spodoptera frugiperda [9]) is on record?
**A.** The Activity was “Active”.

**Q.** And the Activity (Phaedon cochleariae [3])?
**A.** The Activity was “inactive”.

**Q.** With COc1cc(OC)cc(C2C3=C(COC3=O)Nc3cc(OC)cc(OC)c32)c1 (stereo not drawn) as the molecule, how does the Activity (Phaedon cochleariae [4]) read?
**A.** The Activity was “Active”.

**Q.** What about the Activity (Spodoptera frugiperda [9]) of the same molecule?
**A.** The Activity was “Active”.

**Q.** How did the Activity (Sf9 [10]) turn out when O=C1CCC2=C1C(c1cccc(Cl)c1)c1cc3c(cc1N2)OCO3 (stereo not drawn) was run?
**A.** The Activity was “Active”.

**Q.** What about the Activity (CHO [6]) of the same molecule?
**A.** The Activity was “Toxic”.

**Q.** What about the Activity (Spodoptera frugiperda [11]) of the same molecule?
**A.** The Activity was “inactive”.

**Q.** What about the Activity (Phaedon cochleariae [3]) of the same molecule?
**A.** The Activity was “inactive”.

**Q.** And the Activity (CHO [8])?
**A.** Its Activity is “Toxic”.

**Q.** How did the Activity (Spodoptera frugiperda [11]) turn out when COc1cc(C2C3=C(COC3=O)Nc3cc4c(cc32)OCO4)cc(OC)c1OC (stereo not drawn) was run?
**A.** Its Activity is “inactive”.

**Q.** And the Activity (Phaedon cochleariae [12])?
**A.** The Activity was “Active”.

**Q.** For O=C1OCC2=C1C(c1cc(F)c(F)c(F)c1)c1cc3c(cc1N2)OCO3 (stereo not drawn), which Activity (Spodoptera frugiperda [9]) is on record?
**A.** Its Activity is “Active”.

**Q.** What about the Activity (Phaedon cochleariae [3]) of the same molecule?
**A.** Its Activity is “inactive”.

**Q.** With COc1cc(OC)cc(C2C3=C(COC3=O)Nc3ccc(OC)cc32)c1 (stereo not drawn) as the molecule, how does the Activity (Spodoptera frugiperda [1]) read?
**A.** Its Activity is “Active”.

**Q.** What about the Activity (Phaedon cochleariae [12]) of the same molecule?
**A.** The Activity was “Active”.
